According to ChEMBL document CHEMBL4689842, “EUbOPEN Chemogenomics Library wave 1” (2021):

Test system: U2OS
Test: Multiplex assay against U2OS
Assay type: toxicity, cell-based
Conditions: human
Procedure, shortened: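 At seeding, live cells were stained with Hoechst33342, BioTracker Green Microtubule Cytoskeleton Dye, MitoTracker Red and Annexin V Alexa Fluor 680. After compound addition they were imaged on a CQ1 microscope at 37°C and 5% CO2, and CellPathfinder machine-learning gating sorted them into Hoechst high-intensity objects or normal cells, with normal cells further split into healthy, pyknosed or fragmented nuclei and pyknosed cells into mitotic or apoptotic. Tubulin, mitochondrial-mass and membrane-permeability phenotypes are given as per cents of cells with healthy nuclei.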

[1] = 12 h, 1 µM, compound concentration 1 uM, replicate 1
[2] = 12 h, 1 µM, compound concentration 1 uM, replicate 2
[3] = 12 h, 10 µM, compound concentration 10 uM, replicate 1
[4] = 12 h, 10 µM, compound concentration 10 uM, replicate 2
[5] = 24 h, 1 µM, compound concentration 1 uM, replicate 1
[6] = 24 h, 1 µM, compound concentration 1 uM, replicate 2
[7] = 24 h, 10 µM, compound concentration 10 uM, replicate 1
[8] = 24 h, 10 µM, compound concentration 10 uM, replicate 2

COc1cc2c(Nc3ccc(NC(=O)c4ccccc4)cc3)ncnc2cc1OCCCN1CCOCC1
Population Apoptotic (%) [1]: 18%
Population Fragmented Nuclei (%) [1]: 8%
Population Healthy Nuclei (%) [1]: 77%
Population Hoechst High Intensity Objects (%) [1]: 1%
Population Membrane Permeable-Phenotype (%) [1]: 63%
Population Mitochondria Different-Phenotype (%) [1]: 24%
Population Mitotic Cells (%) [1]: 81%
Population Normal (%) [1]: 98%
Population Pyknosed Nuclei (%) [1]: 13%
Population Tubulin-Different-Phenotype (%) [1]: 99%
Total Cell Count [1]: 121
Population Apoptotic (%) [2]: 0%
Population Fragmented Nuclei (%) [2]: 20%
Population Healthy Nuclei (%) [2]: 74%
Population Hoechst High Intensity Objects (%) [2]: 12%
Population Membrane Permeable-Phenotype (%) [2]: 67%
Population Mitochondria Different-Phenotype (%) [2]: 14%
Population Mitotic Cells (%) [2]: 100%
Population Normal (%) [2]: 87%
Population Pyknosed Nuclei (%) [2]: 5%
Population Tubulin-Different-Phenotype (%) [2]: 92%
Total Cell Count [2]: 97
Population Apoptotic (%) [3]: 44%
Population Fragmented Nuclei (%) [3]: 5%
Population Healthy Nuclei (%) [3]: 86%
Population Hoechst High Intensity Objects (%) [3]: 3%
Population Membrane Permeable-Phenotype (%) [3]: 10%
Population Mitochondria Different-Phenotype (%) [3]: 24%
Population Mitotic Cells (%) [3]: 55%
Population Normal (%) [3]: 96%
Population Pyknosed Nuclei (%) [3]: 7%
Total Cell Count [3]: 215
Population Apoptotic (%) [4]: 0%
Population Fragmented Nuclei (%) [4]: 10%
Population Healthy Nuclei (%) [4]: 87%
Population Hoechst High Intensity Objects (%) [4]: 11%
Population Membrane Permeable-Phenotype (%) [4]: 13%
Population Mitochondria Different-Phenotype (%) [4]: 38%
Population Mitotic Cells (%) [4]: 100%
Population Normal (%) [4]: 88%
Population Pyknosed Nuclei (%) [4]: 2%
Population Tubulin-Different-Phenotype (%) [4]: 14%
Total Cell Count [4]: 115
Population Apoptotic (%) [5]: 19%
Population Fragmented Nuclei (%) [5]: 16%
Population Healthy Nuclei (%) [5]: 63%
Population Hoechst High Intensity Objects (%) [5]: 2%
Population Membrane Permeable-Phenotype (%) [5]: 48%
Population Mitochondria Different-Phenotype (%) [5]: 39%
Population Mitotic Cells (%) [5]: 80%
Population Normal (%) [5]: 97%
Population Pyknosed Nuclei (%) [5]: 19%
Population Tubulin-Different-Phenotype (%) [5]: 98%
Total Cell Count [5]: 129
Population Apoptotic (%) [6]: 26%
Population Fragmented Nuclei (%) [6]: 24%
Population Healthy Nuclei (%) [6]: 61%
Population Hoechst High Intensity Objects (%) [6]: 7%
Population Membrane Permeable-Phenotype (%) [6]: 44%
Population Mitochondria Different-Phenotype (%) [6]: 43%
Population Mitotic Cells (%) [6]: 73%
Population Normal (%) [6]: 92%
Population Pyknosed Nuclei (%) [6]: 14%
Population Tubulin-Different-Phenotype (%) [6]: 95%
Total Cell Count [6]: 108
Population Apoptotic (%) [7]: 18%
Population Fragmented Nuclei (%) [7]: 7%
Population Healthy Nuclei (%) [7]: 83%
Population Hoechst High Intensity Objects (%) [7]: 8%
Population Membrane Permeable-Phenotype (%) [7]: 13%
Population Mitochondria Different-Phenotype (%) [7]: 37%
Population Mitotic Cells (%) [7]: 81%
Population Normal (%) [7]: 91%
Population Pyknosed Nuclei (%) [7]: 9%
Population Tubulin-Different-Phenotype (%) [7]: 18%
Total Cell Count [7]: 237
Population Apoptotic (%) [8]: 25%
Population Fragmented Nuclei (%) [8]: 14%
Population Healthy Nuclei (%) [8]: 77%
Population Hoechst High Intensity Objects (%) [8]: 10%
Population Membrane Permeable-Phenotype (%) [8]: 14%
Population Mitochondria Different-Phenotype (%) [8]: 25%
Population Mitotic Cells (%) [8]: 75%
Population Normal (%) [8]: 89%
Population Pyknosed Nuclei (%) [8]: 8%
Population Tubulin-Different-Phenotype (%) [8]: 22%
Total Cell Count [8]: 115

c1ccc2oc(-c3csc(C4CCN(Cc5nc6ncccc6[nH]5)CC4)n3)cc2c1
Population Apoptotic (%) [1]: 8%
Population Fragmented Nuclei (%) [1]: 2%
Population Healthy Nuclei (%) [1]: 90%
Population Hoechst High Intensity Objects (%) [1]: 3%
Population Membrane Permeable-Phenotype (%) [1]: 12%
Population Mitochondria Different-Phenotype (%) [1]: 15%
Population Mitotic Cells (%) [1]: 91%
Population Normal (%) [1]: 96%
Population Pyknosed Nuclei (%) [1]: 6%
Population Tubulin-Different-Phenotype (%) [1]: 10%
Total Cell Count [1]: 182
Population Apoptotic (%) [2]: 25%
Population Fragmented Nuclei (%) [2]: 8%
Population Healthy Nuclei (%) [2]: 85%
Population Hoechst High Intensity Objects (%) [2]: 7%
Population Membrane Permeable-Phenotype (%) [2]: 8%
Population Mitochondria Different-Phenotype (%) [2]: 27%
Population Mitotic Cells (%) [2]: 75%
Population Normal (%) [2]: 92%
Population Tubulin-Different-Phenotype (%) [2]: 15%
Total Cell Count [2]: 141
Population Apoptotic (%) [3]: 42%
Population Fragmented Nuclei (%) [3]: 4%
Population Healthy Nuclei (%) [3]: 91%
Population Hoechst High Intensity Objects (%) [3]: 3%
Population Membrane Permeable-Phenotype (%) [3]: 9%
Population Mitochondria Different-Phenotype (%) [3]: 25%
Population Mitotic Cells (%) [3]: 57%
Population Normal (%) [3]: 96%
Population Pyknosed Nuclei (%) [3]: 3%
Population Tubulin-Different-Phenotype (%) [3]: 29%
Total Cell Count [3]: 205
Population Apoptotic (%) [4]: 25%
Population Fragmented Nuclei (%) [4]: 7%
Population Healthy Nuclei (%) [4]: 88%
Population Hoechst High Intensity Objects (%) [4]: 15%
Population Membrane Permeable-Phenotype (%) [4]: 18%
Population Mitochondria Different-Phenotype (%) [4]: 34%
Population Mitotic Cells (%) [4]: 75%
Population Normal (%) [4]: 84%
Population Pyknosed Nuclei (%) [4]: 4%
Population Tubulin-Different-Phenotype (%) [4]: 34%
Total Cell Count [4]: 114
Population Apoptotic (%) [5]: 40%
Population Fragmented Nuclei (%) [5]: 2%
Population Healthy Nuclei (%) [5]: 90%
Population Hoechst High Intensity Objects (%) [5]: 2%
Population Membrane Permeable-Phenotype (%) [5]: 7%
Population Mitochondria Different-Phenotype (%) [5]: 16%
Population Mitotic Cells (%) [5]: 60%
Population Normal (%) [5]: 97%
Population Tubulin-Different-Phenotype (%) [5]: 19%
Total Cell Count [5]: 223
Population Apoptotic (%) [6]: 25%
Population Fragmented Nuclei (%) [6]: 4%
Population Healthy Nuclei (%) [6]: 88%
Population Hoechst High Intensity Objects (%) [6]: 3%
Population Membrane Permeable-Phenotype (%) [6]: 9%
Population Mitochondria Different-Phenotype (%) [6]: 24%
Population Mitotic Cells (%) [6]: 75%
Population Normal (%) [6]: 96%
Population Pyknosed Nuclei (%) [6]: 6%
Population Tubulin-Different-Phenotype (%) [6]: 22%
Total Cell Count [6]: 181
Population Apoptotic (%) [7]: 45%
Population Fragmented Nuclei (%) [7]: 5%
Population Healthy Nuclei (%) [7]: 90%
Population Hoechst High Intensity Objects (%) [7]: 1%
Population Membrane Permeable-Phenotype (%) [7]: 5%
Population Mitochondria Different-Phenotype (%) [7]: 14%
Population Mitotic Cells (%) [7]: 54%
Population Normal (%) [7]: 98%
Population Pyknosed Nuclei (%) [7]: 3%
Total Cell Count [7]: 282
Population Apoptotic (%) [8]: 0%
Population Fragmented Nuclei (%) [8]: 4%
Population Healthy Nuclei (%) [8]: 91%
Population Hoechst High Intensity Objects (%) [8]: 9%
Population Membrane Permeable-Phenotype (%) [8]: 11%
Population Mitochondria Different-Phenotype (%) [8]: 33%
Population Mitotic Cells (%) [8]: 100%
Population Normal (%) [8]: 90%
Population Pyknosed Nuclei (%) [8]: 4%
Population Tubulin-Different-Phenotype (%) [8]: 33%
Total Cell Count [8]: 137
